ChEMBL document CHEMBL4665889, “Design, Synthesis, and Pharmacological Characterization of a Neutral, Non-Prodrug Thrombin Inhibitor with Good Oral Pharmacokinetics” (J Med Chem, 2020)
The source made the active and inactive calls. The rule behind the calls is not given here.

Assays:
[1] = Permeability from apical to basolateral side in human Caco2 cells incubated for 2 hrs by LC-MS/MS analysis; type: ADME, cell-based; conditions: Caco-2
In short: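 Caco-2 cells grown 15 d on 0.4 μm inserts, TEER ≥600 Ω. Compound (DMSO stock diluted 100-fold) in HBSS pH 7.4 with 10 mM HEPES and 20 mM glucose, added apically or basolaterally. Incubated 2 h at 37 °C and analysed by LC-MS/MS. Papp = (Vr/P0)·(1/S)·(P2/t); mean and SD.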

Plasma = assay: Anticoagulation activity in human plasma assessed as drug level causing doubling of APTT incubated for 3 mins; type: functional; conditions: 0.05 h
[2] = Half life in Wistar Hannover rat at 0.3 to 0.5 mg/kg, iv by LC-MS/MS analysis; type: ADME, organism-based; conditions: in vivo, dose 0.3-0.5 mg/kg, time <=24 hrs
In short: (§1)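 Male Wistar Hannover rats, catheterized under isoflurane; one day later iv injection into lateral tail vein at 0.3 to 0.5 mg/kg in plasma containing 2% DMSO. Blood sampled via catheter from 0.033 to 24 h. Plasma precipitated with acetonitrile, analysed by LC-MS/MS (10 mM ammonium acetate pH 3.0/acetonitrile gradient). PK parameters calculated from plasma concentrations.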

[3] = target: Coagulation factor XI (Homo sapiens) (UniProt P03951); assay: Inhibition of purified human plasma factor-11a up to 20 uM using Boc-Glu(OBzl)-Ala-Arg-AMC substrate incubated for 30 mins by fluorescence based assay; conditions: dose microM <=20, time 30.0 min
Sequence of Coagulation factor XI (Homo sapiens) (P03951 19-387 limits assumed): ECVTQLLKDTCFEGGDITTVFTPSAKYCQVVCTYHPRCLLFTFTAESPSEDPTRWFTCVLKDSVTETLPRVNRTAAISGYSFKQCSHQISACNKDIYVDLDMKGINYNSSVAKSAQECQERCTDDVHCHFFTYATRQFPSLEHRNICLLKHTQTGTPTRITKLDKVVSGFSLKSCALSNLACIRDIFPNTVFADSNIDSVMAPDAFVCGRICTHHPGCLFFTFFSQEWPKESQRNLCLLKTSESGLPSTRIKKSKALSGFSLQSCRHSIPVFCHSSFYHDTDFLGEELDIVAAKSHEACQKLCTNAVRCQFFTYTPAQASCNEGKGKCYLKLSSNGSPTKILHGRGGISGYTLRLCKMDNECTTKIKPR
Sequence of Coagulation factor XI (Homo sapiens) (P03951 388-625 limits assumed): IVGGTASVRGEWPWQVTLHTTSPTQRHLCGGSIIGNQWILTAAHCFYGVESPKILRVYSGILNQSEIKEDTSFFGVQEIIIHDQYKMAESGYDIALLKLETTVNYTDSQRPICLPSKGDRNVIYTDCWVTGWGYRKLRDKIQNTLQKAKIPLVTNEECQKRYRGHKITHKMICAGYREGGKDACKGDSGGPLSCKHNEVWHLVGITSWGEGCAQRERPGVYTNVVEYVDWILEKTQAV
In short: (§2)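 Final levels: thrombin 0.02 nM; FXa 1.3 nM; FXIa 0.15 nM; plasmin 1.2 nM (substrate 50 μM); tPA 2 nM; kallikrein 0.2 nM; trypsin 0.1 nM; other AMC substrates 5 μM. FVIIa 0.5 pM coupled with tissue factor, factor X 12 nM, FXa substrate 50 μM.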

Rattus norvegicus [4] = assay: Antithrombotic activity in HsdCpd:WU rat model of arteriovenous shunt model assessed as reduction in thrombus weight at 0.6 to 6 mg/kg/hr, iv; type: functional, organism-based; conditions: dose mg/kg/hr 0.6-6
In short: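 Fasting male HsdCpd:WU rats, 300−350 g, anesthetized with Inactin (150−180 mg/kg). Jugular vein and carotid artery linked by a 10 cm PE 60 shunt. Shunt opened 20 min after iv bolus for 15 min; thrombus on nylon thread weighed.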

[5] = AUC/dose in Wistar Hannover rat at 0.3 to 0.5 mg/kg, iv by LC-MS/MS analysis; type: ADME, organism-based; conditions: in vivo, dose 0.3-0.5 mg/kg, time <=24 hrs; in short: as §1
[6] = MRT in Wistar Hannover rat at 0.3 to 0.5 mg/kg, iv by LC-MS/MS analysis; type: ADME, organism-based; conditions: in vivo, dose 0.3-0.5 mg/kg, time <=24 hrs; in short: as §1
Rattus norvegicus [7] = assay: Antithrombotic activity in HsdCpd:WU rat thrombosis model with venous stasis assessed as reduction in thrombus weight at 1 to 10 mg/kg, po dosed 90 mins before thrombus induction measured after 15 mins; type: functional, organism-based; conditions: dose mg/kg 1-10, time 105.0 min
In short: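 Anesthetized rats, n = 6−10 per dose group. Compound in PEG/water/glycerol or vehicle given by gavage 90 min before induction. Two loose sutures placed on vena cava below left renal vein; thromboplastin 0.5 mg/kg iv into femoral vein, sutures tied after 15 s. Segment removed 15 min later and thrombus weighed.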

[8] = Terminal half-life in orally dosed healthy human; type: ADME, organism-based; conditions: in vivo, po, read-out: beta t1/2 (converted)
[9] = Oral bioavailability in Wistar Hannover rat at 1 mg/kg by LC-MS/MS analysis; type: ADME, organism-based; conditions: in vivo, time <=24 hrs
In short: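 Catheterized male Wistar Hannover rats dosed by gavage at 1 mg/kg in 10% ethanol/40% PEG/50% water. Blood taken via catheter at 0.083 to 24 h. Plasma precipitated with acetonitrile and analysed by LC-MS/MS. Bioavailability derived against iv dosing at 0.3 to 0.5 mg/kg.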

[10] = Volume of distribution at steady state in Wistar Hannover rat at 0.3 to 0.5 mg/kg, iv by LC-MS/MS analysis; type: ADME, organism-based; conditions: in vivo, dose 0.3-0.5 mg/kg, time <=24 hrs, read-out: Vdss; in short: as §1
[11] = target: Coagulation factor X (Homo sapiens) (UniProt P00742); assay: Inhibition of purified human plasma factor-10a up to 20 uM using Boc-Ile-Glu-Gly-Arg-AMC substrate incubated for 30 mins by fluorescence based assay; conditions: dose microM <=20, time 30.0 min; in short: as §2
Sequence of Coagulation factor X (Homo sapiens) (P00742 41-179 limits assumed): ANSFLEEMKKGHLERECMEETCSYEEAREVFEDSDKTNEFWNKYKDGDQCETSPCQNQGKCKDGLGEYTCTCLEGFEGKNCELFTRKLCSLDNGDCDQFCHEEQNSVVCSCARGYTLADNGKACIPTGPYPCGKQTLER
Sequence of Coagulation factor X (Homo sapiens) (P00742 235-488 limits assumed): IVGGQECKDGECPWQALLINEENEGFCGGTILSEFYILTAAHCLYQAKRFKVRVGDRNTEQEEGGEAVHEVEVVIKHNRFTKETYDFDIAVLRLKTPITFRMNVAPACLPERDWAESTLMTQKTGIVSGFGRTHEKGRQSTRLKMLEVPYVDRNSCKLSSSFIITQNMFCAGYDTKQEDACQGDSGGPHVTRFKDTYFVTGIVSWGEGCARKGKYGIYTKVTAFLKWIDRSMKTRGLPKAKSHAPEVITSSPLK

[12] = target: T1, Nuclear receptor subfamily 1 group I member 2 (Homo sapiens, UniProt O75469); assay: Activation of human PXR expressed in human HepG2 cells; type: ADME, cell-based
T1 sequence (O75469 whole entry): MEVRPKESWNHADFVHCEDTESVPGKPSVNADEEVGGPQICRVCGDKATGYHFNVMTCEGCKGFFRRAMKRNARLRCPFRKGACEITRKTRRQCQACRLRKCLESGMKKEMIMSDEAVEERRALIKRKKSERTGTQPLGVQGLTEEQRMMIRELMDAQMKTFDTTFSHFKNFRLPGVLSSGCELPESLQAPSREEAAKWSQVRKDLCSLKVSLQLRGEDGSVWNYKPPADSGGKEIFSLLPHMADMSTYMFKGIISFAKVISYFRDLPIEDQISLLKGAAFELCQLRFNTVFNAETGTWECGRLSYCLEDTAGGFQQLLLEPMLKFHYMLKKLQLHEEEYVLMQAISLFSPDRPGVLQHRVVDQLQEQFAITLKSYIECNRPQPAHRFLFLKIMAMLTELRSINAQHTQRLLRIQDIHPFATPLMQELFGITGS
In short: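 HepG2 cells transiently co-transfected with human PXR and a luciferase reporter under the human CYP3A4 promoter, 48 h before readout. 24 h after seeding, 1:3 serial dilutions (2 nM to 50 μM, 0.5% DMSO) added. Luminescence normalized to rifampicin (100%) and DMSO (0%). MEC is the lowest concentration raising signal above 4-fold SD of DMSO background.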

[13] = Protein binding in human plasma; type: ADME, cell-free; conditions: read-out: PPB (converted)
[14] = target: Plasma kallikrein (Homo sapiens) (UniProt P03952); assay: Inhibition of purified human plasma kallikrein up to 20 uM using H-Pro-Phe-Arg-AMC substrate incubated for 30 mins by fluorescence based assay; conditions: dose microM <=20, time 30.0 min; in short: as §2
Sequence of Plasma kallikrein (Homo sapiens) (P03952 20-390 limits assumed): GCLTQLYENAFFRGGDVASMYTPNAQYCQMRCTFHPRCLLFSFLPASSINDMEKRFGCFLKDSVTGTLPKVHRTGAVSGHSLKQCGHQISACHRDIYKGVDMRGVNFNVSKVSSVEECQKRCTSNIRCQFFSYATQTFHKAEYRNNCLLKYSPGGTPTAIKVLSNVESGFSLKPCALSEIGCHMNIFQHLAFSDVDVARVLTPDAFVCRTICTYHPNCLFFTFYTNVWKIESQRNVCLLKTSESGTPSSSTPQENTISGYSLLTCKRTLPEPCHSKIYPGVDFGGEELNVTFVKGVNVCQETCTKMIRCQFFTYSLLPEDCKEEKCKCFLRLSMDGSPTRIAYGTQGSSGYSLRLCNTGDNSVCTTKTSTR
Sequence of Plasma kallikrein (Homo sapiens) (P03952 391-638 limits assumed): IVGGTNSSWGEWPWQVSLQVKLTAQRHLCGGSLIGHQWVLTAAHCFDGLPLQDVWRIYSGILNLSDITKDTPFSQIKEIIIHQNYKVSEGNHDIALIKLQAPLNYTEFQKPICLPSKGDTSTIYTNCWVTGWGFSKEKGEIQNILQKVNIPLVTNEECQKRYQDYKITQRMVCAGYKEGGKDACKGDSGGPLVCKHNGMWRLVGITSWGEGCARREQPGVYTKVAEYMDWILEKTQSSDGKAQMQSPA

Trypsin (Homo sapiens) = Trypsin (Homo sapiens) (UniProt P07477+P07478+P35030); assay: Inhibition of purified human plasma trypsin up to 20 uM using Boc-Ile-Glu-Gly-Arg-AMC substrate incubated for 30 mins by fluorescence based assay; type: protein assay; conditions: dose microM <=20, time 30.0 min; in short: as §2

- Papp A→B at 2 h [1]: 13.1 ×10⁻⁶ cm/s
- half-life [2]: 1.4 h
- inhibition [3]: inactive
- AUC/dose [5]: 0.34 kg·h/L
- MRT [6]: 1.2 h
- half-life [8]: 9.5 h
- bioavailability [9]: 38%
- Vd [10]: 3.5 L/kg
- inhibition [11]: inactive
- MEC [12]: 1.9 µM
- fraction unbound [13]: 0.22
- inhibition [14]: inactive
- inhibition (Trypsin (Homo sapiens)): inactive
SMILES: COc1cc(C(=O)N2C[C@H](C)OC[C@@H]2CCO)cc2nc(N[C@H](CF)c3cccc(Cl)c3)oc12
- 2aPTT (Plasma): 0.7 µM
- Activity (Rattus norvegicus [4]): Dose-dependent effect
- Activity (Rattus norvegicus [7]): Dose-dependent effect
